Assay [1] is described as follows: Antitumor activity in vivo in CD2F1 mice measured in terms of percent increase in lifespan calculated at a dose of 6.25 mg/kg intraperitoneally on day one. The class given is functional. As to conditions: Mus musculus, ip, route intraperitoneal. The method in brief: (§1)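 P388 lymphocytic leukemia cells (1×10^6) were implanted ip into CD2F1 mice (about 22 g), five mice per group. Drug was given ip from the day after implantation, either once (day 1) or daily on days 1–5. ILS = (T/C − 1) × 100, where T and C are the median survival times of treated and control mice.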

Assay [2] can be described thus: Antitumor activity in vivo in CD2F1 mice measured in terms of percent increase in lifespan calculated at a dose of 3.13 mg/kg intraperitoneally on days 1-5. As to conditions: Mus musculus, ip, route intraperitoneal. It is filed as functional. The method in brief:
as §1

The next assay has as its system HeLa. In words: In vitro concentration required to inhibit the growth of HeLa S3 cells by 50%. It is filed as functional, cell-based. As to conditions: Homo sapiens. A digest of the protocol: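 HeLa S3 cells (5 × 10⁴) seeded in Eagle's MEM with 10% FBS and 0.06 mg/mL kanamycin; graded drug concentrations, diluted in growth medium, added 24 h after seeding. Incubated 72 h at 37 °C, humidified 5% CO₂. Monolayers then washed, detached with 0.05% trypsin/0.02% EDTA and counted electronically; IC50 taken as concentration giving 50% growth inhibition.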

The nature of assay [3]: Ratio of the ILS tested compound/quinocarcin was determined for day one in CD2F1 mice. It is filed as functional, Mus musculus. The method in brief: (§2)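 CD2F1 mice (5 per group) received 10^6 P388 cells ip. Drug was given ip on day 1 or on days 1–5. ILS was taken as (T/C − 1) × 100 from median survival times, and each compound's ILS was divided by the ILS of quinocarcin.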

A short description of assay [4]: Ratio of the ILS tested compound/quinocarcin was determined in CD2F1 mice on days 1-5. It is filed as functional, Mus musculus. The method in brief: as §2
A short description of assay [5]: Antitumor activity in vivo in CD2F1 mice measured in terms of percent increase in lifespan calculated at a dose of 6.25 mg/kg intraperitoneally on days 1-5. The class given is functional. As to conditions: Mus musculus, ip, route intraperitoneal. The method in brief: as §1
Assay [6] can be described thus: Antitumor activity in vivo in CD2F1 mice measured in terms of percent increase in lifespan calculated at a dose of 12.5 mg/kg intraperitoneally on day one. It is filed as functional. As to conditions: Mus musculus, ip, route intraperitoneal. A digest of the protocol:
as §1

Assay [7] can be described thus: Antitumor activity in vivo in CD2F1 mice measured in terms of percent increase in lifespan calculated at a dose of 25 mg/kg intraperitoneally on day one. The class given is functional. As to conditions: Mus musculus, ip, route intraperitoneal. The method in brief: as §1
Assay [8] in a line: Antitumor activity in vivo in CD2F1 mice measured in terms of percent increase in lifespan calculated at a dose of 12.5 mg/kg intraperitoneally on days 1-5. It is filed as functional. As to conditions: Mus musculus, ip, route intraperitoneal. The method in brief: as §1
The next assay relates to CCRF S-180. As to the kind of experiment: Ratio of ILS tested compound/quinocarcin against murine sarcoma S-180 tumor cell line implanted subcutaneously in mice and the compound administered intravenously at a dose of 12.5 mg/kg on days 1-5. As to conditions: route intravenous. The class given is functional, Mus musculus.
Assay [9] in a line: Antitumor activity in vivo in CD2F1 mice measured in terms of percent increase in lifespan calculated at a dose of 1.56 mg/kg intraperitoneally on days 1-5. The class given is functional. As to conditions: Mus musculus, ip, route intraperitoneal. A digest of the protocol:
as §1

Assay [10] can be described thus: Antitumor activity in vivo in CD2F1 mice measured in terms of percent increase in lifespan calculated at a dose of 50 mg/kg intraperitoneally on days 1-5. The class given is functional. As to conditions: Mus musculus, ip, route intraperitoneal. A digest of the protocol:
as §1

In brackets after ≈: the same amount, converted by molar mass.

For `CCSC1=C(SCC)C(=O)C2=C(C[C@H]3[C@H]4[C@H](C(=O)O)C[C@@H](C5OC[C@@H]2N53)N4C)C1=O` (stereo not given in full), the ILS at 6.25 mg/kg in assay [1] is 64%. The ILS at 3.13 mg/kg in assay [2] was 82%. The IC50 in the assay with HeLa is 0.08 µg/mL (≈ 0.178 µM). In addition, the values for the R in [3] and in assay [4] were 1.33 and 0.93, respectively.
In the case of `COC1=C(SC(C)C)C(=O)C2=C(C1=O)[C@@H]1COC3[C@@H]4C[C@@H](C(=O)O)[C@H]([C@H](C2)N31)N4C` (stereo not given in full), the ILS at 6.25 mg/kg in [1] was 31%; in assay [5], 81%. In the assay with HeLa, this compound gave an IC50 of 0.79 µg/mL (≈ 1.82 µM). In addition, the R in assay [3] was 1.29; in assay [4] it was 1.
Regarding `CCSc1c(O)c2c(c(O)c1OC)[C@H](CO)N1C(C#N)[C@@H]3C[C@@H](C(=O)O)[C@H]([C@@H]1C2)N3C` (stereo not given in full), the ILS at 6.25 mg/kg in assay [5] was 58%. Also, in assay [6], the ILS at 12.5 mg/kg is 28%. In the assay on HeLa, this compound registered an IC50 of 1.18 µg/mL (≈ 2.62 µM). The results for the R in [3] and in [4] were 0.65 and 0.79, respectively.
For the compound `CSc1c(O)c2c(c(O)c1SC)[C@@H]1COC3[C@@H]4C[C@@H](C(=O)O)[C@H]([C@H](C2)N31)N4C` (stereo not given in full), the ILS at 6.25 mg/kg in [5] was 59%. For the same compound, in assay [6], the ILS at 12.5 mg/kg is 65%. The compound also registered an IC50 in the assay on HeLa of 0.13 µg/mL (≈ 0.306 µM). Besides, the results for the R in assay [3] and in [4] were 1.51 and 0.57, respectively.
As to `CCSc1c(O)c2c(c(O)c1SCC)[C@H](CO)N1C(C#N)[C@@H]3C[C@@H](C(=O)O)[C@H]([C@@H]1C2)N3C` (stereo not given in full), the IC50 in the assay with HeLa is below 0.03 µg/mL.
For `CN1[C@@H]2[C@H](C(=O)O)C[C@H]1C(C#N)N1[C@@H](CO)C3=C(C[C@@H]21)C(=O)C(SC(C)(C)C)=C(SC(C)(C)C)C3=O` (stereo not given in full), the ILS at 25 mg/kg in assay [7] was 48%. The ILS at 3.13 mg/kg in assay [2] is 46%. This compound gave an IC50 in the assay with HeLa of 0.004 µg/mL (≈ 0.00749 µM). Further, the R was determined as 1.26 in [3] and 0.5 in [4].
Turning to `COC1=C(SC(C)C)C(=O)C2=C(C[C@H]3[C@H]4[C@H](C(=O)O)C[C@@H](C(C#N)N3[C@H]2CO)N4C)C1=O` (stereo not given in full), the results for the ILS at 12.5 mg/kg in [6] and in assay [8] were 17% and 75%, respectively. Moreover, the half-maximal inhibitory concentration (IC50) with HeLa turned out to be 0.56 µg/mL (≈ 1.21 µM). Further, the R in assay [4] is on record as 1.
For `CCSC1=C(OC)C(=O)C2=C(C[C@H]3[C@H]4[C@H](C(=O)O)C[C@@H](C(C#N)N3[C@H]2CO)N4C)C1=O` (stereo not given in full), the values for the ILS at 6.25 mg/kg in assay [1] and in assay [5] were 29% and 51%, respectively. Further, half-maximal inhibition in the assay with HeLa (IC50) was put at 2.42 µg/mL (≈ 5.41 µM). In addition, in the assay on CCRF S-180, the T/C came out at 0.47. Moreover, the figures for the R in assay [3] and in assay [4] were 0.67 and 0.65, respectively.
Turning to `CCCSC1=C(SCCC)C(=O)C2=C(C[C@H]3[C@H]4[C@H](C(=O)O)C[C@@H](C(C#N)N3[C@H]2CO)N4C)C1=O` (stereo not given in full), the ILS at 6.25 mg/kg in [5] is 42%. The ILS at 25 mg/kg in assay [7] was 56%. This compound had a half-maximal inhibitory concentration (IC50) in the assay on HeLa of 0.05 µg/mL (≈ 0.0989 µM). In addition, the values for the R in assay [3] and in assay [4] were 1.17 and 0.48, respectively.
Take `CN1[C@@H]2[C@H](C(=O)O)C[C@H]1C(C#N)N1[C@@H](CO)C3=C(C[C@@H]21)C(=O)C(SCCO)=C(SCCO)C3=O` (stereo not given in full): the ILS at 6.25 mg/kg in assay [5] was 20%. Further, in assay [6], the ILS at 12.5 mg/kg was 26%. In addition, the IC50 with HeLa was 2.47 µg/mL (≈ 4.85 µM). Also, the R in assay [3] worked out at 0.62.
As for `COC1=C(SC(C)C)C(=O)C2=C(C1=O)[C@H](CO)N1C(C#N)[C@@H]3C[C@@H](C(=O)O)[C@H]([C@@H]1C2)N3C` (stereo not given in full), the figures for the ILS at 12.5 mg/kg in assay [6] and in assay [8] were 21% and 51%, respectively. In the assay on HeLa, 1.12 µg/mL (≈ 2.43 µM) corresponded to half-maximal inhibition (IC50). Also, the R in [3] is given as 0.58; in assay [4], 0.68.
For the compound `COC1=C(SC(C)C)C(=O)C2=C(C[C@H]3[C@H]4[C@H](C(=O)O)C[C@@H](C5OC[C@@H]2N53)N4C)C1=O` (stereo not given in full), in assay [1], the ILS at 6.25 mg/kg was 30%. In addition, the ILS at 1.56 mg/kg in assay [9] is 51%. In the assay on HeLa, this compound displayed an IC50 of 2.37 µg/mL (≈ 5.45 µM). The R in assay [3] was 1.25; in assay [4] it was 0.63.
`CCOC(=O)CSC1=C(SCC(=O)OCC)C(=O)C2=C(C[C@H]3[C@H]4[C@H](C(=O)O)C[C@@H](C(C#N)N3[C@H]2CO)N4C)C1=O` (stereo not given in full): the ILS at 50 mg/kg in assay [10] is 30%. It took 9.96 µg/mL (≈ 16.8 µM) to reach half-maximal inhibition in the assay on HeLa (IC50).
As for `CCSC1=C(SCC)C(=O)C2=C(C[C@H]3[C@H]4[C@H](C(=O)O)C[C@@H](C(C#N)N3[C@H]2CO)N4C)C1=O` (stereo not given in full), in assay [5], the ILS at 6.25 mg/kg was 51%. Moreover, the ILS at 12.5 mg/kg in assay [6] is 50%. The IC50 in the assay with HeLa turned out to be 0.11 µg/mL (≈ 0.23 µM). The R stood at 1.16 in assay [3] and 0.42 in assay [4].
As to `CCCSC1=C(SCCC)C(=O)C2=C(C[C@H]3[C@H]4[C@H](C(=O)O)C[C@@H](C5OC[C@@H]2N53)N4C)C1=O` (stereo not given in full), the ILS at 6.25 mg/kg in [5] was 86%. The ILS at 12.5 mg/kg in assay [6] is 58%. In the assay on HeLa, 0.03 µg/mL (≈ 0.0627 µM) corresponded to half-maximal inhibition (IC50). Also, the figures for the R in assay [3] and in assay [4] were 1.21 and 0.98, respectively.
The like results for `CC(C)Sc1c(O)c2c(c(O)c1SC(C)C)[C@H](CO)N1C(C#N)[C@@H]3C[C@@H](C(=O)O)[C@H]([C@@H]1C2)N3C` (stereo not given in full) were, in that order, 102%, 51%, below 0.03 µg/mL, 1 and 1.09.
For `CCSC1=C(OC)C(=O)C2=C(C1=O)[C@H](CO)N1C(C#N)[C@@H]3C[C@@H](C(=O)O)[C@H]([C@@H]1C2)N3C` (stereo not given in full), in assay [5], the ILS at 6.25 mg/kg is 59%. The ILS at 25 mg/kg in assay [7] was 31%. Also, the IC50 with HeLa is 2.88 µg/mL (≈ 6.44 µM). Further, the R worked out at 0.72 in [3] and 0.76 in assay [4].
As for `CN1[C@@H]2[C@H](C(=O)O)C[C@H]1C(C#N)N1[C@@H](CO)c3c(O)c(SCCO)c(SCCO)c(O)c3C[C@@H]21` (stereo not given in full), the ILS at 6.25 mg/kg in [1] is 18%; in [5], 41%. In addition, the IC50 in the assay on HeLa is 3.24 µg/mL (≈ 6.33 µM). In addition, the values for the R in [3] and in assay [4] were 0.44 and 0.39, respectively.
For the compound `CN1[C@@H]2[C@H](C(=O)O)C[C@H]1C(C#N)N1[C@@H](CO)c3c(O)ccc(O)c3C[C@@H]21` (stereo not given in full), the ILS at 6.25 mg/kg in [5] was 23%. For the same compound, in [6], the ILS at 12.5 mg/kg is 23%. In addition, the midpoint of inhibition in the assay on HeLa, the IC50, lay at 6.1 µg/mL (≈ 17 µM).

Source of the values: ChEMBL document CHEMBL1125273, “Synthesis and biological evaluation of quinocarcin derivatives: thioalkyl-substituted quinones and hydroquinones” (J Med Chem, 1991).
